Assay results: ChEMBL document CHEMBL1147105, “In vitro and in vivo activities of PD 0305970 and PD 0326448, new bacterial gyrase/topoisomerase inhibitors with potent antibacterial activities versus multidrug-resistant gram-positive and fastidious organism groups” (2007)

Tests used:
Streptococcus pneumoniae [1] = test: Antibacterial activity against penicillin-resistant Streptococcus pneumoniae; assay type: functional
Procedure, shortened: (§1)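 Broth microdilution MIC per CLSI guidelines, incubated at 35°C. Cation-adjusted Mueller-Hinton broth for nonfastidious organisms and staphylococci. Streptococci tested in the same broth with 3% lysed horse blood. Anaerobes tested in supplemented Brucella broth inside an anaerobe chamber (5% CO2, 5% H2, 90% N2), read after 48 h. Strains were mainly recent clinical isolates with confirmed identity.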

Moraxella catarrhalis = test: Antibacterial activity against beta-lactamase negative Moraxella catarrhalis; assay type: functional
Streptococcus viridans = test: Antibacterial activity against Streptococcus viridans; assay type: functional
Procedure, shortened: (§2)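 Broth microdilution MIC following CLSI guidelines, in cation-adjusted Mueller-Hinton broth with 3% lysed horse blood. Plates incubated at 35°C. Clinical isolates and reference strains, with identity confirmed by standard microbiological methods.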

Staphylococcus warneri = test: Antibacterial activity against Staphylococcus warneri; assay type: functional
Procedure, shortened: (§3)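 Broth microdilution MIC following CLSI guidelines, in cation-adjusted Mueller-Hinton broth, incubated at 35°C. Recent clinical isolates and reference strains, with identity confirmed by automated and standard microbiological methods. Results reported as MIC range, MIC50 and MIC90.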

Streptococcus pneumoniae [2] = test: Antibacterial activity against levofloxacin-resistant Streptococcus pneumoniae; assay type: functional; procedure, shortened: as §1
Enterococcus faecalis [3] = test: Antibacterial activity against VanA-resistant Enterococcus faecalis; assay type: functional; procedure, shortened: as §1
Legionella pneumophila = test: Antibacterial activity against Legionella pneumophila; assay type: functional
Procedure, shortened: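 Broth microdilution MIC per CLSI guidelines, run in buffered yeast extract α-ketoglutarate broth at 35°C and read after 48 h.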

Acinetobacter sp. = test: Antibacterial activity against Acinetobacter sp.; assay type: functional; procedure, shortened: as §3
Bacteroides ovatus = test: Antibacterial activity against Bacteroides ovatus; assay type: functional
Procedure, shortened: (§4)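 Anaerobic broth microdilution MIC following CLSI guidelines, in supplemented Brucella broth. Run in an anaerobe chamber under 5% CO2, 5% H2 and 90% N2 at 35°C, and read after 48 h. Reported as MIC range, MIC50 and MIC90.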

Enterococcus gallinarum = test: Antibacterial activity against Enterococcus gallinarum; assay type: functional
Proteus mirabilis = test: Antibacterial activity against Proteus mirabilis; assay type: functional; procedure, shortened: as §3
[4] = test system: Prevotella melaninogenica; test: Antibacterial activity against Prevotella melaninogenica; assay type: functional; procedure, shortened: as §4
Neisseria meningitidis = test: Antibacterial activity against Neisseria meningitidis; assay type: functional
Procedure, shortened: (§5)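 MIC by broth microdilution in gonococcal broth, incubated at 35°C in 5% CO2. Reported as MIC range, MIC50 and MIC90.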

Burkholderia cepacia = test: Antibacterial activity against Burkholderia cepacia; assay type: functional; procedure, shortened: as §3
Shigella flexneri = test: Antibacterial activity against Shigella flexneri; assay type: functional; procedure, shortened: as §3
Staphylococcus aureus = test: Antibacterial activity against vancomycin-intermediate Staphylococcus aureus; assay type: functional; procedure, shortened: as §1
Enterococcus faecalis [5] = test: Antibacterial activity against beta-lactamase positive Enterococcus faecalis; assay type: functional
Procedure, shortened: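 MIC by CLSI broth microdilution for nonfastidious organisms, in cation-adjusted Mueller-Hinton broth incubated at 35°C.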

Haemophilus influenzae [6] = test: Antibacterial activity against beta-lactamase positive Haemophilus influenzae; assay type: functional
Procedure, shortened: (§6)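 Broth microdilution MIC following CLSI guidelines, in Haemophilus test medium at 35°C.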

[7] = test system: Peptoniphilus asaccharolyticus; test: Antibacterial activity against Peptostreptococcus asaccharolyticus; assay type: functional; procedure, shortened: as §4
Enterococcus faecium [8] = test: Antibacterial activity against VanA-resistant Enterococcus faecium; assay type: functional; procedure, shortened: as §1
Prevotella bivia = test: Antibacterial activity against Prevotella bivia; assay type: functional; procedure, shortened: as §4
Enterococcus faecalis [9] = test: Antibacterial activity against VanB-resistant Enterococcus faecalis; assay type: functional; procedure, shortened: as §1
Enterococcus faecalis [10] = test: Antibacterial activity against Enterococcus faecalis; assay type: functional; procedure, shortened: as §1
Corynebacterium jeikeium = test: Antibacterial activity against Corynebacterium jeikeium; assay type: functional
Procedure, shortened: (§7)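 Broth microdilution MIC following CLSI guidelines, in cation-adjusted Mueller-Hinton broth containing 3% lysed horse blood, incubated at 35°C. Clinical isolates with identity confirmed. Reported as MIC range, MIC50 and MIC90.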

Shigella sonnei = test: Antibacterial activity against Shigella sonnei; assay type: functional; procedure, shortened: as §3
Shigella dysenteriae = test: Antibacterial activity against Shigella dysenteriae; assay type: functional
Cutibacterium acnes = test: Antibacterial activity against Propionibacterium acnes; assay type: functional
[11] = test system: Fusobacterium necrophorum; test: Antibacterial activity against Fusobacterium necrophorum; assay type: functional; procedure, shortened: as §4
Streptococcus sanguinis = test: Antibacterial activity against Streptococcus sanguis; assay type: functional; procedure, shortened: as §2
[12] = test system: Enterococcus casseliflavus; test: Antibacterial activity against Enterococcus casseliflavus; assay type: functional
Serratia marcescens = test: Antibacterial activity against Serratia marcescens; assay type: functional; procedure, shortened: as §3
[13] = test system: Staphylococcus haemolyticus; test: Antibacterial activity against Staphylococcus haemolyticus; assay type: functional; procedure, shortened: as §7
Finegoldia magna = test: Antibacterial activity against Peptostreptococcus magnus; assay type: functional; procedure, shortened: as §4
Prevotella corporis = test: Antibacterial activity against Prevotella corporis; assay type: functional; procedure, shortened: as §4
Pseudomonas aeruginosa = test: Antibacterial activity against Pseudomonas aeruginosa; assay type: functional; procedure, shortened: as §3
Streptococcus mitis = test: Antibacterial activity against Streptococcus mitis; assay type: functional; procedure, shortened: as §2
Klebsiella pneumoniae = test: Antibacterial activity against Klebsiella pneumoniae; assay type: functional; procedure, shortened: as §3
[14] = test system: Stenotrophomonas maltophilia; test: Antibacterial activity against Stenotrophomonas maltophilia; assay type: functional; procedure, shortened: as §3
Fusobacterium nucleatum = test: Antibacterial activity against Fusobacterium nucleatum; assay type: functional; procedure, shortened: as §4
Neisseria gonorrhoeae = test: Antibacterial activity against Neisseria gonorrhoeae; assay type: functional; procedure, shortened: as §5
Fusobacterium sp. = test: Antibacterial activity against Fusobacterium sp.; assay type: functional; procedure, shortened: as §4
Prevotella sp. = test: Antibacterial activity against Prevotella sp.; assay type: functional; procedure, shortened: as §4
Streptococcus pyogenes = test: Antibacterial activity against Streptococcus pyogenes; assay type: functional; procedure, shortened: as §2
Salmonella enteritidis = test: Antibacterial activity against Salmonella enterica serovar Enteritidis; assay type: functional, Salmonella enterica subsp. enterica serovar Enteritidis; procedure, shortened: as §3
Haemophilus influenzae [15] = test: Antibacterial activity against beta-lactamase negative Haemophilus influenzae; assay type: functional; procedure, shortened: as §6
Prevotella buccae = test: Antibacterial activity against Prevotella buccae; assay type: functional; details: Segatella buccae; procedure, shortened: as §4
Streptococcus pneumoniae [16] = test: Antibacterial activity against penicillin-intermediate resistant Streptococcus pneumoniae; assay type: functional; procedure, shortened: as §1
Listeria monocytogenes = test: Antibacterial activity against Listeria monocytogenes; assay type: functional; procedure, shortened: as §7
Enterococcus faecium [17] = test: Antibacterial activity against Enterococcus faecium; assay type: functional; procedure, shortened: as §1

C[C@H]1COc2c(N3CCN(C)CC3)c(F)cc3c(=O)c(C(=O)O)cn1c23.C[C@H]1COc2c(N3CCN(C)CC3)c(F)cc3c(=O)c(C(=O)O)cn1c23.O [LEVOFLOXACIN]
MIC50 (Streptococcus pneumoniae [1]): 0.5 µg/mL | MIC90 (Streptococcus pneumoniae [1]): 1 µg/mL | MIC50 (Moraxella catarrhalis): 0.03 µg/mL | MIC90 (Moraxella catarrhalis): 0.06 µg/mL | MIC50 (Streptococcus viridans): 1 µg/mL | MIC90 (Streptococcus viridans): 1 µg/mL | MIC (Staphylococcus warneri): 0.125 µg/mL | MIC50 (Streptococcus pneumoniae [2]): 16 µg/mL | MIC90 (Streptococcus pneumoniae [2]): 16 µg/mL | MIC (Enterococcus faecalis [3]): 16 µg/mL | MIC50 (Legionella pneumophila): 8 ng/mL | MIC90 (Legionella pneumophila): 0.015 µg/mL | MIC50 (Acinetobacter sp.): 0.125 µg/mL | MIC90 (Acinetobacter sp.): 16 µg/mL | MIC50 (Bacteroides ovatus): 8 µg/mL | MIC90 (Bacteroides ovatus): 32 µg/mL | MIC50 (Enterococcus gallinarum): 1 µg/mL | MIC90 (Enterococcus gallinarum): 2 µg/mL | MIC50 (Proteus mirabilis): 0.125 µg/mL | MIC90 (Proteus mirabilis): 2 µg/mL | MIC50 [4]: 1 µg/mL | MIC90 [4]: 2 µg/mL | MIC50 (Neisseria meningitidis): 8 ng/mL | MIC90 (Neisseria meningitidis): 8 ng/mL | MIC50 (Burkholderia cepacia): 4 µg/mL | MIC90 (Burkholderia cepacia): 16 µg/mL | MIC50 (Shigella flexneri): 0.03 µg/mL | MIC90 (Shigella flexneri): 0.06 µg/mL | MIC (Staphylococcus aureus): 16 µg/mL | MIC (Enterococcus faecalis [5]): 0.5 µg/mL | MIC50 (Haemophilus influenzae [6]): 8 ng/mL | MIC90 (Haemophilus influenzae [6]): 0.015 µg/mL | MIC [7]: 0.125 µg/mL | MIC50 (Enterococcus faecium [8]): 64 µg/mL | MIC90 (Enterococcus faecium [8]): 64 µg/mL | MIC50 (Prevotella bivia): 1 µg/mL | MIC90 (Prevotella bivia): 2 µg/mL | MIC50 (Enterococcus faecalis [9]): 16 µg/mL | MIC90 (Enterococcus faecalis [9]): 32 µg/mL | MIC50 (Enterococcus faecalis [10]): 16 µg/mL | MIC90 (Enterococcus faecalis [10]): 32 µg/mL | MIC50 (Corynebacterium jeikeium): 0.25 µg/mL | MIC90 (Corynebacterium jeikeium): 0.5 µg/mL | MIC50 (Shigella sonnei): 0.03 µg/mL | MIC90 (Shigella sonnei): 0.06 µg/mL | MIC50 (Shigella dysenteriae): 0.03 µg/mL | MIC90 (Shigella dysenteriae): 0.06 µg/mL | MIC50 (Cutibacterium acnes): 2 µg/mL | MIC90 (Cutibacterium acnes): 64 µg/mL | MIC [11]: 0.03 µg/mL | MIC50 (Streptococcus sanguinis): 1 µg/mL | MIC90 (Streptococcus sanguinis): 1 µg/mL | MIC50 [12]: 2 µg/mL | MIC90 [12]: 2 µg/mL | MIC50 (Serratia marcescens): 0.125 µg/mL | MIC90 (Serratia marcescens): 4 µg/mL | MIC50 [13]: 0.25 µg/mL | MIC90 [13]: 32 µg/mL | MIC (Finegoldia magna): 0.125 µg/mL | MIC50 (Prevotella corporis): 1 µg/mL | MIC90 (Prevotella corporis): 2 µg/mL | MIC50 (Pseudomonas aeruginosa): 1 µg/mL | MIC90 (Pseudomonas aeruginosa): 64 µg/mL | MIC50 (Streptococcus mitis): 1 µg/mL | MIC90 (Streptococcus mitis): 1 µg/mL | MIC50 (Klebsiella pneumoniae): 0.06 µg/mL | MIC90 (Klebsiella pneumoniae): 0.5 µg/mL | MIC50 [14]: 1 µg/mL | MIC90 [14]: 4 µg/mL | MIC (Fusobacterium nucleatum): 0.03 µg/mL | MIC50 (Neisseria gonorrhoeae): 8 ng/mL | MIC90 (Neisseria gonorrhoeae): 8 ng/mL | MIC (Fusobacterium sp.): 0.03 µg/mL | MIC50 (Prevotella sp.): 1 µg/mL | MIC90 (Prevotella sp.): 2 µg/mL | MIC50 (Streptococcus pyogenes): 0.5 µg/mL | MIC90 (Streptococcus pyogenes): 2 µg/mL | MIC50 (Salmonella enteritidis): 0.03 µg/mL | MIC90 (Salmonella enteritidis): 0.06 µg/mL | MIC50 (Haemophilus influenzae [15]): 0.015 µg/mL | MIC90 (Haemophilus influenzae [15]): 0.03 µg/mL | MIC50 (Prevotella buccae): 1 µg/mL | MIC90 (Prevotella buccae): 2 µg/mL | MIC50 (Streptococcus pneumoniae [16]): 1 µg/mL | MIC90 (Streptococcus pneumoniae [16]): 1 µg/mL | MIC50 (Listeria monocytogenes): 1 µg/mL | MIC90 (Listeria monocytogenes): 1 µg/mL | MIC50 (Enterococcus faecium [17]): 32 µg/mL | MIC90 (Enterococcus faecium [17]): 64 µg/mL
